Test [1] concerns Human alphaherpesvirus 3. Nature of the test: Minimum cytotoxic concentration that causes alterations of VZV infected Osteosarcoma cell morphology. It counts as functional.
Test [2] has as its system Human alphaherpesvirus 3. Briefly: Antiviral activity against YS/R strain of thymidine kinase negative(TK-) Varicella-Zoster Virus (VZV). It counts as functional, organism-based.
Test [3] has as its system Human alphaherpesvirus 3. Briefly: Effective concentration against TK- Varicella-Zoster Virus (VZV) YS/R strain. It counts as functional, organism-based.
In test [4] the test system is Human alphaherpesvirus 3. Nature of the test: Effective concentration against TK- Varicella-Zoster Virus (VZV) 07/1 strain. It counts as functional, organism-based.
A short description of test [5]: Minimum cytotoxic concentration that causes microscopically detectable alterations of cell morphology. It counts as functional.
Test [6] has as its system Human alphaherpesvirus 3. Nature of the test: Effective concentration against TK+ Varicella-Zoster Virus (VZV) OKA strain. In kind it is functional, organism-based.
The nature of test [7]: Cytotoxic concentration that produces 50% inhibition of cell growth. It counts as functional.
The subject of test [8] is Human alphaherpesvirus 3. Nature of the test: Antiviral activity against OKA strain of thymidine kinase positive(TK+) Varicella-Zoster Virus (VZV). It counts as functional, organism-based.
Test [9] has as its system Human alphaherpesvirus 3. Briefly: Antiviral activity against YS strain of thymidine kinase positive(TK+) Varicella-Zoster Virus (VZV). It counts as functional, organism-based.
In test [10] the test system is Human alphaherpesvirus 3. Briefly: Effective concentration against TK+ Varicella-Zoster Virus (VZV)YS strain. In kind it is functional, organism-based.
In test [11] the test system is Human alphaherpesvirus 3. Nature of the test: Cytotoxic concentration that causes growth inhibition of VZV infected Osteosarcoma cells. In kind it is functional.
In test [12] the test system is Human alphaherpesvirus 3. Briefly: Antiviral activity against 07/1 strain of thymidine kinase negative (TK-) Varicella-Zoster Virus (VZV). It counts as functional, organism-based.
Test [13] concerns Human alphaherpesvirus 2. Briefly: Inhibitory concentration required to reduce HSV-2 induced cytopathogenic effect (CPE) by 50 % in HFF cells. It counts as functional, organism-based. The following applies: Human alphaherpesvirus 2, HFF. On the technique in general: Damage to the host cells serves as the signal in cytopathic effect assays.
For test [14], the system named is HFF. Nature of the test: Cytotoxic concentration for 50% inhibition of cell growth of HSV-1 infected HFF cells determined by VPR assay. Conditions: Homo sapiens. In kind it is functional.
Test [15] is filed under the species Homo sapiens. Briefly: Cytotoxic concentration that produces 50% growth inhibition of human skin fibroblast infected with HSV-1. In kind it is functional.
Test [16] has as its system HFF. Briefly: Cytotoxic concentration for 50% inhibition of cell growth of HSV-2 infected HFF cells determined by VPR assay. It counts as functional. The following applies: Homo sapiens. The procedure, abridged: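 Run in virus-infected HFF cells within the plaque reduction assay set-up. […] The value was converted from μg/mL to μM.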
For test [17], the species on record is Homo sapiens. Briefly: Cytotoxic concentration that produces 50% growth inhibition of human skin fibroblast in VPR assay. It counts as functional.
The species entered for test [18] is Homo sapiens. Briefly: Inhibitory concentration required to reduce HSV-1 induced virus plaque reduction (VPR) in human skin fibroblast. It counts as functional, organism-based.
Test [19] concerns HFF. Nature of the test: Cytotoxic concentration for 50% inhibition of cell growth of HSV-1 infected HFF cells determined by CPE assay. The following applies: Homo sapiens. In kind it is functional.
In test [20] the test system is HFF. Briefly: Inhibitory concentration for HSV-2 plaque reduction (VPR) by 50% in HFF cells. In kind it is functional, cell-based. Conditions: Homo sapiens.
The species named for test [21] is Homo sapiens. Nature of the test: (§1) Inhibitory concentration required to reduce HSV-1 induced cytopathogenic effect (CPE) in human skin fibroblast. In kind it is functional, organism-based.
In test [22] the test system is HFF. Nature of the test: Inhibitory concentration for HSV-1 plaque reduction (VPR) by 50% in HFF cells. It counts as functional, cell-based. Conditions: Homo sapiens.
The nature of test [23]: Inhibition constant against HSV-1 TK. It counts as functional, herpes simplex virus.
Test [24] relates to HFF. Nature of the test: Cytotoxic concentration for 50% inhibition of cell growth of HSV-2 infected HFF cells determined by CPE assay. It counts as functional. The following applies: Homo sapiens.
The species entered for test [25] is Homo sapiens. Nature of the test: Inhibitory concentration required to reduce HSV-2 induced virus plaque reduction (VPR) in human skin fibroblast. It counts as functional, organism-based.
The species entered for test [26] is Homo sapiens. Nature of the test: Inhibitory concentration required to reduce HSV-2 induced cytopathogenic effect in human skin fibroblast. In kind it is functional, organism-based.
Test [27] deals with Human alphaherpesvirus 1. Nature of the test: Inhibitory concentration required to reduce HSV-1 induced cytopathogenic effect (CPE) by 50 % in HFF cells. It counts as functional, organism-based, herpes simplex virus. Conditions: Human alphaherpesvirus 1, HFF.
Test [28] is described as follows: Cytotoxic concentration against HSV-1 TK- transfected osteosarcoma cells. The following applies: Human alphaherpesvirus 1. In kind it is functional. The procedure, abridged: (§2)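 Osteosarcoma lines (143B-TK⁻ with 0.1 mg/mL 5-BrdU selection; MG-63-hTK1; 143B-TK⁺-HSV1-WT with HAT) grown in MEM/10% FCS. Seeded at 2 × 10³ (143B lines) or 1.5 × 10³ (MG-63) cells/well, exposed to five concentrations over 0.5–500 μM for 4.5 days at 37 °C/5% CO₂. XTT added for 9 h, A450 (ref 750 nm) read against untreated wells. Three independent series in triplicate.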

Test [29] is described as follows: Cytotoxic concentration against non transfected osteosarcoma cells non transfected (MG-63-hTK1). In kind it is functional. The method, boiled down:
as §2

Test [30] deals with T1, Thymidine kinase, cytosolic (Homo sapiens) (UniProt P04183).
T1 sequence (whole entry): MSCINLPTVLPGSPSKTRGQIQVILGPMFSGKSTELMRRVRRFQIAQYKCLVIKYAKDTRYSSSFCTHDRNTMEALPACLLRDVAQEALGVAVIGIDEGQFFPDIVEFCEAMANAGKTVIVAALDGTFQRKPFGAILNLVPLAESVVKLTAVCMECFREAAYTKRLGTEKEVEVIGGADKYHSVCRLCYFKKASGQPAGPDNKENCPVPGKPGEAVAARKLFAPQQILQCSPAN
The following applies: herpes simplex virus.

A short description of test [31]: Cytotoxic concentration against HSV-1 TK-transfected osteosarcoma cells. Conditions: Human alphaherpesvirus 1. In kind it is functional. The method, boiled down:
as §2

Test [32] can be described thus: Inhibitory activity against HSV-1-TK transfected osteosarcoma cells. It counts as functional. The procedure, abridged:
as §2

Test [33] relates to Human alphaherpesvirus 1. Described as §1. It counts as functional, organism-based, herpes simplex virus.
Test [34] deals with HFF. Briefly: Concentration for HSV-1 plaque reduction (VPR) by 50% in HFF cells. It counts as functional, cell-based. Conditions: Homo sapiens.
Test [35] deals with HFF. Nature of the test: Concentration for HSV-2 plaque reduction (VPR) by 50% in HFF cells. In kind it is functional, cell-based. Conditions: Homo sapiens.

Structures are written as SMILES. A value given as a limit tells only on which side of the number the result lay.

The EC50 is the concentration needed to bring the measured effect to its halfway point. Higher therefore signals a less potent agent. For orientation: CC50 means the concentration that lowers cell viability or growth by half. Low values mean harm at low concentration, high ones better tolerance by the cells. On to `O=c1[nH]c(=O)n([C@H]2C[C@H](O)[C@@H](CO)O2)cc1/C=C/Br` [BRIVUDINE], for which the MCC in test [1] and in test [5] was more than 150 µM each time. Moreover, the EC50 was more than 150 µM in test [2]; more than 150 µM in test [3]; more than 150 µM in test [4]; 5 nM in test [6]; 5 nM in [8]; 8 nM in test [9]. Besides, the EC50 was 8 nM in [10] and more than 150 µM in test [12]. The CC50 in test [7] and in test [11] was more than 400 µM each time.
In general, Ki refers to the dissociation constant of the complex between target and ligand, obtained from inhibition or displacement. Read a low Ki as tighter binding. Take `Cc1cn([C@H]2C[C@H](O)[C@]3(CO)C[C@H]23)c(=O)[nH]c1=O` [(NORTH)-METHANOCARBATHYMIDINE]: the EC50 in test [13] was determined as 0.35 µM; in test [18], 40 nM; in [20], 470 nM; in test [21], 120 nM; in test [22] it was 40 nM; in [25] it was 470 nM. Besides, the EC50 in [26] turned out to be 0.35 µM; in [27], 120 nM. Further, the 50% cytotoxic concentration (CC50) is more than 79 µM in test [14]; more than 396 µM in [15]; more than 79 µM in test [16]; more than 79 µM in test [17]; more than 396 µM in test [19]; more than 396 µM in [24]. In addition, the inhibitory constant (Ki) in test [23] amounted to 16.1 µM.
As to `Nc1nc2c(ncn2COC(CO)CO)c(=O)[nH]1` [GANCICLOVIR], the CC50 in [28] was 200 µM; in [29], 300 µM; in test [31], 75 µM; in [32], 75 µM. Besides, the k cat in [30] was 0.1 s⁻¹.
For `Nc1nc2c(ncn2COCCO)c(=O)[nH]1` [ACYCLOVIR], the half-maximal effective concentration (EC50) turned out to be 10.2 µM in test [13]; 2220 nM in test [33]; 1100 nM in test [18]; 1100 nM in test [34]; 1680 nM in [35]; 1680 nM in test [25]. In addition, the values for the EC50 in test [26] and in test [27] were 10.2 µM and 2220 nM, respectively.

The values are drawn from ChEMBL document CHEMBL1144911, “Synthesis and biological evaluation of 5-substituted derivatives of the potent antiherpes agent (north)-methanocarbathymine” (J Med Chem, 2003).
